# Article PMC4804703 (ACS chemical neuroscience, 2015)
# “Also recorded” adds a separate entry of the source. Where two headings read alike, the source gives them in different places.
# What was measured:
# [1] = target: CB1R in mouse hippocampus (Mus musculus, UniProt P47746); assay: [^35S]GTPγS binding, mouse hippocampus membranes; type: biochemical; settings: for EC50: read-out: EC50, stimulation of [^35S]GTPγS binding, n = 3–4
# [2] = target: rat CB1R (rCB1R); settings: cited from earlier work; for selectivity vs CB2R: rCB1R vs CB2R
# [3] = target: hCB1R (Homo sapiens, UniProt P21554); assay: Cellular cAMP assay, forskolin-stimulated, Flp-In-293 cells; type: cell-based; settings: for potency relative to AEA, inhibition of forskolin-stimulated cAMP production: greater than the potency reported for AEA in this assay
# Chain of hCB1R (P21554 whole entry): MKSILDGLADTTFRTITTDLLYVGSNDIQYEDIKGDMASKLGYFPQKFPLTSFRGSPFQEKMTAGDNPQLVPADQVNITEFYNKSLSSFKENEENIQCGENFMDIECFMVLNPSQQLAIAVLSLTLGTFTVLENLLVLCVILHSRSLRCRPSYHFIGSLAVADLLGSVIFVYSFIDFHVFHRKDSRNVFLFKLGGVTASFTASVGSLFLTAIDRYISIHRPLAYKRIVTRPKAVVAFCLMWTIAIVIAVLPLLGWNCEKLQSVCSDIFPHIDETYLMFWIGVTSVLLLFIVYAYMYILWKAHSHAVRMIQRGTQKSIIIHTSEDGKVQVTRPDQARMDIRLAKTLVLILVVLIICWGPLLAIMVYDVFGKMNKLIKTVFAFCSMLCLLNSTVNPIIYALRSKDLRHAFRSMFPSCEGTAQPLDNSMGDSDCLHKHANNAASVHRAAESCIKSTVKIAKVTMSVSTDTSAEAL
# [4] = test system: recombinant hCB1R; settings: cited from earlier work
# [5] = target: T1, hCB1R C7.42(386)S (Homo sapiens, UniProt P21554, C386S); assay: Competition binding with [^3H]CP55,940, Flp-In-293 membranes; settings: read-out: apparent Ki (95% CI); C7.42(386)S mutant; [^3H]CP55,940 0.75 nM
# T1 sequence (P21554 whole entry C386S): as the sequence (P21554 whole entry) above, with C386S counted along it
# [6] = target: T2, hCB1R C6.47(355)S (Homo sapiens, UniProt P21554, C355S); assay: as above; settings: read-out: apparent Ki (95% CI); C6.47(355)S mutant; [^3H]CP55,940 0.75 nM
# T2 sequence (P21554 whole entry C355S): as the sequence (P21554 whole entry) above, with C355S counted along it
# [7] = target: T2, hCB1R C6.47(355)S; assay: Covalent labeling assay; type: binding; settings: C6.47(355)S mutant; AM3677 10-fold apparent Ki
# Outline: (§1)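 Flp-In-293 membranes stably expressing the Cys→Ser hCB1R mutant, at 0.8 mg/mL in TME-0.1% BSA, were preincubated with 20 nM test compound (controls without) at 30 °C for 1 h. Unbound probe was removed by 27 000g spins, TME-1% BSA washes (one 20 min at 30 °C) and TME washes.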
# [8] = target: hemagglutinin (HA)-tagged rCB1R (Rattus norvegicus, UniProt P20272); assay: CB1R internalization, HEK293 cells; type: cell-based; settings: 30 min at 37 °C; best-fit sigmoidal curve
# Chain of hemagglutinin (HA)-tagged rCB1R (P20272 whole entry): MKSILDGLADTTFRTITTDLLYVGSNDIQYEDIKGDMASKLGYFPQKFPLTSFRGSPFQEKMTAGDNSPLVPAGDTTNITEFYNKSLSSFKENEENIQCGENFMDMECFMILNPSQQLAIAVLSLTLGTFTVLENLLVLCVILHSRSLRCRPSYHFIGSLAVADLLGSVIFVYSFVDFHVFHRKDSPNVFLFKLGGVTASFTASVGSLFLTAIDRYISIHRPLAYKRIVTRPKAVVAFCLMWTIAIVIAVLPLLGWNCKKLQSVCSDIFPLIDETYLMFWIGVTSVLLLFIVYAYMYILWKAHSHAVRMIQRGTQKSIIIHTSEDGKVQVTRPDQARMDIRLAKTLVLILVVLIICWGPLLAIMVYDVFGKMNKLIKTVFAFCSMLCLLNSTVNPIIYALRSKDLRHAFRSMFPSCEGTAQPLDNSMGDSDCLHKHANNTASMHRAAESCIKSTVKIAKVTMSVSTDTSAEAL
# [9] = Binding to membranes from nontransfected cells; settings: membranes from nontransfected Flp-In-293 cells; data not shown
# Outline: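 Membranes from non-transfected Flp-In-293 cells were prepared by cavitation and ultracentrifugation and resuspended in TME (25 mM Tris-HCl, 5 mM MgCl₂, 1 mM EDTA, pH 7.4). […] Filters were washed in ice-cold buffer and counted by scintillation.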
# [10] = target: T3, hCB1R C4.47(238)S (Homo sapiens, UniProt P21554, C238S); assay: Competition binding with [^3H]CP55,940, Flp-In-293 membranes; settings: read-out: apparent Ki (95% CI); C4.47(238)S mutant; [^3H]CP55,940 0.75 nM
# T3 sequence (P21554 whole entry C238S): as the sequence (P21554 whole entry) above, with C238S counted along it
# [11] = target: T4, hCB1R C7.38(382)S (Homo sapiens, UniProt P21554, C382S); assay: as above; settings: read-out: apparent Ki (95% CI); C7.38(382)S mutant; [^3H]CP55,940 0.75 nM
# T4 sequence (P21554 whole entry C382S): as the sequence (P21554 whole entry) above, with C382S counted along it
# [12] = target: T5, hCB1R C1.55(139)S (Homo sapiens, UniProt P21554, C139S); assay: Covalent labeling assay; type: binding; settings: C1.55(139)S mutant; 20 nM AM3677
# T5 sequence (P21554 whole entry C139S): as the sequence (P21554 whole entry) above, with C139S counted along it
# Outline: as §1
# [13] = target: T5, hCB1R C1.55(139)S; assay: Competition binding with [^3H]CP55,940, Flp-In-293 membranes; settings: read-out: apparent Ki (95% CI); C1.55(139)S mutant; [^3H]CP55,940 0.75 nM
# [14] = target: T4, hCB1R C7.38(382)S; assay: Covalent labeling assay; type: binding; settings: C7.38(382)S mutant; 20 nM AM3677
# Outline: as §1
# [15] = target: T1, hCB1R C7.42(386)S; assay: Covalent labeling assay; type: binding; settings: C7.42(386)S mutant; 20 nM AM3677
# Outline: as §1
# [16] = test system: Flp-In cells that were not transfected with CB1Rs; assay: Cellular cAMP assay, non-transfected control cells; type: cell-based; settings: routine control; data not shown
# [17] = target: T3, hCB1R C4.47(238)S; assay: Covalent labeling assay; type: binding; settings: C4.47(238)S mutant
# Outline: as §1
# [18] = target: WT and Cys mutant hCB1R variants; assay: Saturation binding of [^3H]CP55,940, Flp-In-293 membranes; design: species or system human; settings: average across all six hCB1R variants; mean ± SEM, n = 6
# Chain of CB1R in mouse hippocampus (P47746 whole entry): as the sequence (P20272 whole entry) above, with E95D counted along it
compound,measurement,setting,value
"CCCCC/C=C\C/C=C\C/C=C\C/C=C\CCCC(=O)NCCO [AEA, arachidonoylethanolamide, reference compound]",Emax,"[1]; read-out: maximum response, [^35S]GTPγS binding",34 ± 1.5%
same,Ki,[2]; rCB1R,61 nM
"CCCCC/C=C\C/C=C\C/C=C\C/C=C\CCCC(=O)NC1CC1 [ACPA, (5Z,8Z,11Z,14Z)-eicosa-5,8,11,14-tetraenoic acid cyclopropylamide]","potency relative to AEA, inhibition of forskolin-stimulated cAMP production",[3],~ 200 fold
same,selectivity vs CB2R,[2],60 to 300 fold
same,Ki,"[2]; read-out: apparent Ki, rCB1R, [^3H]CP55,940 as competitive radioligand",2.2 to 2.7 nM
same,agonist type,[4],full agonist
"O=C(CCC/C=C\C/C=C\C/C=C\C/C=C\CCCCCN=C=S)NC1CC1 [AM3677, 20-isothiocyanato-eciosa-5,8,11,14-tetraenoic acid cyclopropylamide]",Ki,[5],1.6 nM
same,Ki,[6],2.2 nM
same,"effect of AM3677 preincubation on Bmax for [^3H]CP55,940 (irreversible binding)",[7],unaffected; also recorded: did not affect
same,"potency relative to AEA, [^35S]GTPγS binding",[1]; more potent than AEA,~100 fold
same,"potency relative to CP55,940, [^35S]GTPγS binding","[1]; more potent than CP55,940",~ 23 fold
same,EC50,[1]; mean ± SEM,50 ± 20 nM
same,"maximum response, [^35S]GTPγS binding","[1]; relative to CP55,940 (maximum = response to 10 μM CP55,940), mean ± SEM, n = 3",32 ± 2.1%
same,maximum internalization,[8],~ 42%
same,specific binding,[9],No specific
same,Ki,[10],2.4 nM
same,"maximal efficacy, inhibition of forskolin-activated cAMP formation",[3]; at micromolar concentrations,~ 60%
same,"potency relative to AEA, inhibition of forskolin-stimulated cAMP production",[3],~ 200 fold
same,IC50,"[3]; read-out: IC50, inhibition of forskolin-activated cAMP formation, Flp-In-293 cells overexpressing hCB1R, 5 μM forskolin, mean ± SEM, n = 3",27.1 ± 2.2 nM
same,Ki,[11],1.9 nM
same,degree of irreversible labeling,[12],comparable to that displayed by WT hCB1R
same,Ki,[13],2.3 nM
same,selectivity vs CB2R,[2],~ 40 fold
same,manner of binding,[2]; rCB1R,irreversible
same,degree of irreversible labeling,[14],comparable to that displayed by WT hCB1R
same,degree of irreversible labeling,[15],comparable to that displayed by WT hCB1R
same,effect on cAMP in non-transfected cells,[16],had no effect
same,degree of irreversible labeling,[17]; 20 nM AM3677,comparable to that displayed by WT hCB1R
same,"reduction of [^3H]CP55,940 specific binding (Bmax)",[17]; AM3677 at 10-fold its apparent Ki,at least 43%
"CCCCCCC(C)(C)c1ccc([C@@H]2C[C@H](O)CC[C@H]2CCCO)c(O)c1 [CP55,940, reference compound]",EC50,[1]; mean ± SEM,1100 ± 200 nM
same,specific binding,[9],No specific
same,Kd,[18],5.4 ± 0.8 nM
